Data on 1 compound can be found in paper PMC7647958 (Molecular imaging and biology, 2020).

Data set [1] relates to DX3puro [αvβ6(−)] cells. The data set can be described thus: Cell binding and internalization, DX3puro cells. It is filed as cell-based. Conditions: 60 min; n = 4. A digest of the protocol: (§1)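 Tubes were pretreated with non-fat milk (0.5 % w/v in PBS). DX3puro cells were kept in DMEM with puromycin (2 μg/ml); BxPC-3 cells were kept in RPMI. Both media had 10 % heat-inactivated FBS and 1 % PSG, at 37 °C and 5 % CO2. Integrin expression was checked by flow cytometry beforehand. Radiotracer binding and internalization ran 60 min (n = 4) and are reported as fraction of total radioactivity.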

Data set [2] has as its system BxPC-3 [αvβ6(+)] cells. Kind of data set: Cell binding and internalization, BxPC-3 cells. The note with it: 60 min; n = 4; mean ± SD. The format is cell-based. A digest of the protocol:
as §1

Data set [3] is described as follows: Serum stability, mouse serum. The format is in vitro ADME. A digest of the protocol:
(§2)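 Formulated radiotracer (12.5–25 μl, 2–6 MBq) was added to 0.5 ml of either human or mouse serum and incubated at 37 °C in a sealed tube. At each time point an aliquot was withdrawn and serum proteins were precipitated. The supernatant was analysed by HPLC for intact radiotracer.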

The nature of data set [4]: Serum stability, human serum. It is filed as in vitro ADME. A digest of the protocol: as §2
A short description of data set [5]: PET imaging, radioactivity remaining in the body. The format is in vivo, mouse. Conditions: 4 h p.i., i.v., PET imaging studies, tumor-bearing mice, n = 4; mean ± SD. The gist of the method: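 Mice bearing xenografts (paired DX3puroβ6/DX3puro or BxPC-3) received 5–7 MBq radiotracer i.v. via tail vein, with mass held at 0.175 nmol (7 nmol/kg for a 25-g mouse). Two mice per scan lay prone under 1.5–2.0 % isoflurane (n = 4/radiotracer). Static PET scans: 15 min at 1, 2, 4 h and 30 min at 6 h p.i., plus CT. Body-retained radioactivity was decay corrected.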

Data set [6] can be described thus: Biodistribution in mice bearing paired DX3puroβ6/DX3puro xenograft tumors. The format is in vivo. The note with it: female, athymic nude, mouse, iv, 0.175 nmol per injection, total radioactivity; for tissue uptake at 1 h: 1 h p.i. The gist of the method:
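Female athymic nude mice carried 3 × 10^6 DX3puro and 3 × 10^6 DX3puroβ6 cells s.c. in DMEM on opposite flanks; studies began at ~0.5 cm tumor diameter. Radiotracer at 1.5–3.3 MBq/animal was given i.v. via tail vein under isoflurane, with mass held at 0.175 nmol by adding nonradioactive peptide. Tissues were taken at 1, 2, 4 or 2, 4, 6 h p.i. (n = 3–4), rinsed and γ-counted; results are decay-corrected % ID/g.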

What is called fraction remaining is the share of the starting amount still present when the sample was taken. Read a high fraction remaining as greater stability. A word on the tissue uptake: it is the percentage of the injected dose found per gram of tissue. Consider `CC(C)C[C@H](NC(=O)[C@H](CC(=O)O)NC(=O)CNC(=O)[C@H](CCCNC(=N)N)NC(=O)[C@H](CC(C)C)NC(=O)[C@H](CC(N)=O)NC(=O)[C@@H]1CCCN1C(=O)[C@@H](NC(=O)[C@H](C)NC(=O)[C@H](CC(N)=O)NC(=O)CCOCCOCCOCCOCCOCCOCCOCCOCCOCCOCCOCCOCCOCCOCCOCCOCCOCCOCCOCCOCCOCCOCCOCCOCCOCCOCCOCCOCCNC(=O)CN1CCN(CC(=O)O)CCN(CC(=O)O)CC1)C(C)C)C(=O)N[C@@H](CCC(N)=O)C(=O)N[C@H](C(=O)N[C@@H](CC(C)C)C(=O)N[C@@H](C)C(=O)N[C@@H](CCC(N)=O)C(=O)N[C@@H](CCCNC(=N)N)C(=O)N[C@H](C(=O)N[C@@H](C)C(=O)N[C@@H](CCCNC(=N)N)C(=O)N[C@H](C(=O)NCCOCCOCCOCCOCCOCCOCCOCCOCCOCCOCCOCCOCCOCCOCCOCCOCCOCCOCCOCCOCCOCCOCCOCCOCCOCCOCCOCCOCCC(N)=O)[C@@H](C)O)C(C)C)C(C)C` [[^18F]AlF 1, [^18F]AlF NOTA-αvβ6-BP], for which, in data set [1], the “binding to DX3puro cells (of total radioactivity)” value is on record as at most 1.2% and the “internalization into DX3puro cells (of total radioactivity)” value is on record as at most 0.5%. Further, in data set [2], the “binding to BxPC-3 cells (of total radioactivity)” value amounted to 45.1 ± 0.7% and the “internalization into BxPC-3 cells (of total radioactivity)” value was 31.5 ± 1.3%. In data set [3], this compound returned a share remaining at 2 h of 67%. In data set [4], this compound came in with an amount remaining at 2 h of at least 97%. For the same compound, the “injected radioactivity remaining in the body (decay corrected)” value in data set [5] amounted to 21.7 ± 3.4%. Further, the tissue uptake in data set [6] (DX3puro tumor, uptake in DX3puro tumor, all time points (1, 2, 4 h p.i.)) was at most 0.3 %ID/g. Also, in data set [6] (DX3puroβ6 tumor, uptake in DX3puroβ6 tumor, n = 3–4, mean ± SD), the tissue uptake at 1 h was determined as 2.2 ± 0.5 %ID/g. Also, the tissue uptake at 4 h in data set [6] (DX3puroβ6 tumor, uptake in DX3puroβ6 tumor, 4 h p.i., n = 3–4, mean ± SD) was 3 ± 0.7 %ID/g. For the same compound, the tissue uptake at 1 h in data set [6] (blood, blood radioactivity, DX3puroβ6/DX3puro model) was at most 0.1 %ID/g.
